An excerpt weighted towards active compounds, which were near 5.6% of everything screened.
NR3A LBD binder: modulates the human NR3A ligand-binding domain | NR3A LBD differential scanning fluorimetry, Tm shift; 0% = protein alone, 100% = glycine-bound protein | Tm shift relative to glycine control, % at 25 µM | hit rate 2.5% among 340,000 | AID 1259313;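 active = melting temperature shift of at least 10% of the positive control shift, at one fixed dose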
MPTP inh: blocks calcium-induced mitochondrial swelling; isolated mouse mitochondria, Ca2+ swelling absorbance, 30 min; inhibition, % at 10 µM; hit rate 1.4% among 360,000; AID 602449;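 active = inhibition of 50% or more, scaled per plate between neutral and stimulator controls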;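 also: 0% = DMSO wells given calcium and 100% = 1 mM EGTA wells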
CHOP UPR activ: activators of apoptotic arm of unfolded protein response (CHOP) | CHO-CHOP luciferase reporter, UPR activation, luminescence; percent of tunicamycin response over DMSO baseline | activation, % at 10 µM | hit rate 0.34% among 330,000 | AID 449763;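 active = at 10 µM dose, activation of 40% or more, normalized to positive control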;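 also: 100% = tunicamycin at 10 µg/mL and 0% = DMSO alone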
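Test system: CHO-CHOP cells, stable luciferase reporter of PERK-eIF2a-CHOP signalling | Quantity: 500 CHO-CHOP cells per well | Buffer or medium: F12 plus 10% serum | Compound dosing: 10 µM single point, 0.5% DMSO | Schedule: 6 h compound treatment, 37 °C | Signal: Luciferase luminescence | Control set: Tunicamycin high control, DMSO low control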
CHOP inhibitor: inhibitors of CHOP induction in ER stress response; CHO-K1 CHOP-promoter luciferase, tunicamycin-induced, 15-18 h; inhibition, % at 10 µM; hit rate 3.8% among 220,000; AID 2732;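 active = compounds that reduced the stress-induced luciferase reporter signal by more than about 70% of percent inhibition, limit read from the data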;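 also: 0% = tunicamycin plus vehicle and 100% = wells without tunicamycin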
XBP1 UPR activ: activators of adaptive arm of unfolded protein response (XBP1); CHO-XBP1 luciferase reporter, IRE1-XBP1 UPR activation, luminescence; percent of tunicamycin response, DMSO as zero; AID 463104; hit rate 0.33% among 330,000; activation, % at 20 µM;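 active = versus positive control, 20 µM dose yields 30% or more activation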;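 also: 100% = tunicamycin at 10 µg/mL and 0% = DMSO only wells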
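Material – CHO cell line with stable XBP1 luciferase reporter · Buffer or medium – F12 plus 10% FBS · Compound – single point, 20 µM final compound, 1% DMSO · Schedule – 16-18 h cell attachment at 37 °C, then 6 h compound exposure · Signal – Steady-Glo luminescence read · Benchmarks – high control tunicamycin 10 µg/mL final, low control DMSO vehicle only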
aDG glyco up: increases alpha dystroglycan glycosylation; hit rate 0.22% among 360,000; Pro5-aDG cells, alpha-DG glycosylation AlphaScreen (IIH6); 0% Pro5, 100% B10-LARGE cell signal; activation, % at 10 µM;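 active = activation of at least 8% versus controls, or a plate z-score of at least 8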;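 also: Pro5 are CHO cells carrying HIG-tagged alpha-DG that lacks glycosylation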
Rh123 counter: Rhodamine 123 counter-screen of mitochondrial pore hits | shares compounds with MPTP inh | isolated mitochondria, membrane potential, Rhodamine 123 fluorescence | inhibition, % at 10 µM | hit rate 78% among 5,000 | AID 624504; in the data active = inhibition above about 22%;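 also: 0% = DMSO vehicle and 100% = positive control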
MPTP swell DR: MPTP inhibition, dose response swelling confirmation; shares compounds with MPTP inh; isolated mitochondria swelling, absorbance; IC50, µM; hit rate 58% among 780; AID 651561; in the data active = IC50 below about 20 µM
MPTP counter DR: MPTP inhibitor counter-screen activity, dose response; shares compounds with MPTP inh; IC50, µM; hit rate 49% among 780; AID 651564; isolated mitochondria counterscreen, fluorescence read-out; in the data active = IC50 below about 80 µM
Active calls of the source: *; ! = not confirmed by another sample.

Results for O=c1c2cc(-c3ccccc3)sc2ncn1-n1cccc1 ?
NR3A LBD binder: 2; MPTP inh: 0; CHOP UPR activ: 6; CHOP inhibitor: -14; XBP1 UPR activ: 1; aDG glyco up: 0

Results for Cc1cccc(C)c1NC(=O)CN(C)C(=O)CN1C(=O)NC(C)(C)C1=O ?
NR3A LBD binder: 2; MPTP inh: 0; CHOP UPR activ: -1; XBP1 UPR activ: -2; aDG glyco up: 0

What do the screens show for `C[N+](C)(C)CCC(=O)c1cccc2ccccc12`?
CHOP inhibitor: 5

Results for Cc1nc2ccccc2cc1OCc1ccc(Cl)cc1 ?
NR3A LBD binder: -13; MPTP inh: 96*; CHOP UPR activ: 8; CHOP inhibitor: 83*; XBP1 UPR activ: 6; aDG glyco up: 4; Rh123 counter: 104*

What do the screens show for `Cn1c2c(c(=O)n(C)c1=O)C(C(F)(F)F)(C(F)(F)F)N=C(CCC1CCCCC1)N2`?
NR3A LBD binder: -7; MPTP inh: 94*; CHOP UPR activ: 0; CHOP inhibitor: 60; XBP1 UPR activ: 13; aDG glyco up: 1; Rh123 counter: 79*

What do the screens show for `O=C(O)Cn1cnc2c(OCc3ccccc3)ncnc21`?
NR3A LBD binder: 3; MPTP inh: -2; CHOP UPR activ: 2; XBP1 UPR activ: -1; aDG glyco up: 0

What do the screens show for `C=CCOc1c(Br)cc(CNc2ccc(NC(=O)C(C)C)cc2)cc1OCC`?
NR3A LBD binder: -3; MPTP inh: -3; CHOP UPR activ: -2; CHOP inhibitor: 26; XBP1 UPR activ: -3; aDG glyco up: 0

What do the screens show for `C=CCN1C(=O)S/C(=C/c2ccc(Sc3nc4ccccc4[nH]3)o2)C1=O`?
NR3A LBD binder: -1; MPTP inh: 91*; CHOP UPR activ: 1; CHOP inhibitor: 38; XBP1 UPR activ: 0; aDG glyco up: 2; Rh123 counter: 88*

Results for O=C(Nc1cccnc1)Nc1cccc([N+](=O)[O-])c1 ?
NR3A LBD binder: 7; MPTP inh: 62*; CHOP UPR activ: 0; XBP1 UPR activ: -1; aDG glyco up: 0; Rh123 counter: 89*

How did CCCCn1c(NC(=O)c2ccccc2)c(C#N)c2nc3ccccc3nc21 do in these assays?
NR3A LBD binder: 8; MPTP inh: 87*; CHOP inhibitor: -10; aDG glyco up: 0; Rh123 counter: 80*

How did COc1cc(/C=C2\SC(=O)N(CCN)C2=O)ccc1OS(=O)(=O)c1cc(C)ccc1C do in these assays?
NR3A LBD binder: -16; MPTP inh: 82*; CHOP inhibitor: 93*; aDG glyco up: 0; Rh123 counter: -24; MPTP swell DR: 7.5*; MPTP counter DR: 29*

What do the screens show for `COc1ccc(/C=C2/SC(=S)N(CCCC(=O)Nc3ccc(O)cc3)C2=O)cc1OC`?
NR3A LBD binder: 7; MPTP inh: 0; CHOP UPR activ: -3; XBP1 UPR activ: -6; aDG glyco up: 1

How did O=C1/C(=C\c2cccc(O)c2)SC(=S)N1Cc1ccccc1 do in these assays?
NR3A LBD binder: 5; MPTP inh: 4; CHOP UPR activ: 3; XBP1 UPR activ: -1; aDG glyco up: 0

What do the screens show for `COc1ccc(-c2noc(CSc3nc(N)cc(=O)[nH]3)n2)cc1`?
NR3A LBD binder: 0; MPTP inh: 74*; CHOP UPR activ: -1; CHOP inhibitor: 21; XBP1 UPR activ: 0; aDG glyco up: 0; Rh123 counter: 45*

What do the screens show for `O=C(Nc1cccc(F)c1)Nc1ccc(Cl)cn1`?
NR3A LBD binder: 8; MPTP inh: 2; CHOP UPR activ: 6; XBP1 UPR activ: -2; aDG glyco up: 0

Results for Cc1cc(Nc2ccc(Cl)cc2)n(-c2ccccc2)n1 ?
NR3A LBD binder: -8; MPTP inh: -1; CHOP UPR activ: 0; CHOP inhibitor: 19; XBP1 UPR activ: 0; aDG glyco up: 0

How did O=C(N/N=C/c1cccs1)c1cncc(Br)c1 do in these assays?
NR3A LBD binder: -2; MPTP inh: 1; CHOP UPR activ: -1; CHOP inhibitor: -2; XBP1 UPR activ: 4; aDG glyco up: 0

How did O=C(Nc1cc(-c2ccccc2)nn1C1CCCCC1)c1ccc(Cl)cc1 do in these assays?
NR3A LBD binder: -2; MPTP inh: 64*; CHOP UPR activ: -1; XBP1 UPR activ: 2; aDG glyco up: 1; Rh123 counter: 97*

What do the screens show for `O=C(Nc1cc(Cl)cc(Cl)c1)C(c1ccccc1)N1CCCCC1` (stereo unspecified)?
NR3A LBD binder: -8; MPTP inh: 83*; CHOP UPR activ: -2; CHOP inhibitor: 24; XBP1 UPR activ: -4; aDG glyco up: 0; Rh123 counter: 98*

Results for O=C(NCc1ccccc1)c1cccc2c(-c3ccc(F)c(F)c3)coc12 ?
MPTP inh: 2; aDG glyco up: 0

How did Cc1ccccc1-c1nc(CS(=O)(=O)CC(=O)N2CCOCC2)c(C)o1 do in these assays?
NR3A LBD binder: -3; MPTP inh: 2; CHOP UPR activ: -1; XBP1 UPR activ: -4; aDG glyco up: 0

What do the screens show for `Cc1cc(-c2onc(C)c2C(=O)O)no1`?
NR3A LBD binder: 2; MPTP inh: 1; CHOP UPR activ: 1; CHOP inhibitor: 1; XBP1 UPR activ: -4; aDG glyco up: 0

Results for CSc1ccccc1CNc1nc(NCC2CC2)nc2ccsc12 ?
MPTP inh: 91*; aDG glyco up: 0; Rh123 counter: 102*

Results for CCc1ccc(NC(=O)Nc2ccc3c(c2)N(C)C(=O)CS3)cc1 ?
NR3A LBD binder: 4; MPTP inh: 56*; CHOP UPR activ: 0; CHOP inhibitor: 75*; XBP1 UPR activ: 0; aDG glyco up: 0; Rh123 counter: 70*

How did O=C(Nc1ccc(N2CCOCC2)cc1)c1csc([C@H]2C[C@H](O)[C@@H](CO)O2)n1 do in these assays?
MPTP inh: 0; aDG glyco up: 0

How did CC(NC(=S)Nc1cccc(C(F)(F)F)c1)C(C)(C)C (stereo unspecified) do in these assays?
NR3A LBD binder: 3; MPTP inh: 94*; CHOP UPR activ: 4; CHOP inhibitor: -11; XBP1 UPR activ: -1; aDG glyco up: 1; Rh123 counter: 95*

From PubChem BioAssay
